1 molecule from ChEMBL document CHEMBL1123129, “Hypolipidemic activity of indan-1,3-dione derivatives in rodents” (J Med Chem, 1985) can be followed below.

“And” between values parts separate entries of the source, which are not always exact repeats. Equal values may be shown once.

The species named for series [1] is Mus musculus. Briefly: In Vitro evaluation for the CF1 liver enzyme activity on phosphatidate phosphohydrolase at concentration 100 uM. In outline: (§1)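 Mouse liver enzymes assayed in vitro on 10% homogenates of CF1 male mouse liver, with test drug added at 50–200 μM. Each enzyme follows a published procedure. Protein is measured by Lowry. Activity is given as % of untreated control (X ± SD, N = 6).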

Series [2] concerns Rattus norvegicus. Briefly: Compound was evaluated for the hypolipidemic activity at 20 mg/kg per day orally for 14 days on phospholipids content in rat VLDL. The series is classed as functional. The conditions noted are these: route oral. In outline:
(§2)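 Male Sprague–Dawley rats (~300 g) were dosed orally each day. Blood was drawn from the abdominal vein. Lipoprotein fractions (chylomicron, VLDL, LDL, HDL) were separated by the Hatch–Lees and Havel methods. Each fraction was assayed for cholesterol, triglyceride (enzymatic kit), neutral lipids, phospholipids and Lowry protein. Values are % of 1% CMC vehicle control, N = 6.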

The species entered for series [3] is Mus musculus. Briefly: In Vitro evaluation for the CF1 liver enzyme activity on phosphatidate phosphohydrolase at concentration 50 uM. In outline:
as §1

Series [4] concerns Mus musculus. Briefly: In Vivo effect for the hypolipidemic activity on Hepatic lipoprotein lipase in CF1 mice after 16 days administered orally at a dose of 40 mg/kg. The series is classed as functional. As to conditions: route oral. The method, boiled down: (§3)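 CF1 male mice are dosed orally at 10–60 mg/kg per day for 16 days, with 1% CMC as the control vehicle. Liver is homogenized at 10% in 0.25 M sucrose + 0.001 M EDTA, pH 7.2. Enzymes are assayed by literature methods, with Lowry protein. Activity is given as % of control (X ± SD, N = 6), with p from Student's t test.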

For series [5], the species on record is Mus musculus. Briefly: In Vitro evaluation for the CF1 liver enzyme activity on Mitochondrial citrate exchange at concentration 50 uM. In kind it is functional. In outline:
as §1

Series [6] relates to Rattus norvegicus. In words: Compound was evaluated for the hypolipidemic activity at 20 mg/kg per day orally for 14 days on cholesterol content in rat lipoprotein chylomicron. The series is classed as functional. As to conditions: route oral. In outline: as §2
Series [7] concerns Mus musculus. In words: In Vivo effect for the hypolipidemic activity on phosphatidate phosphohydrolase in CF1 mice after 16 days administered orally at a dose of 20 mg/kg. The series is classed as organism-based. More on the design: dose 20 mg/kg. In outline:
as §3

Series [8] concerns the target Acetyl-coenzyme A synthetase, cytoplasmic (Mus musculus) (UniProt Q9QXG4). Briefly: In Vivo effect for the hypolipidemic activity on Acetyl-coenzyme A synthetase in CF1 mice after 16 days of oral administration at a dose of 20 mg/kg. The series is classed as functional, organism-based. More on the design: dose 20 mg/kg. In outline: as §3
Series [9] has as its system Rattus norvegicus. Briefly: Compound was evaluated for the hypolipidemic activity at 20 mg/kg per day orally for 14 days on triglycerides content in rat lipoprotein chylomicron; p</=0.001. The series is classed as functional. The conditions noted are these: route oral. In outline: as §2
Series [10] concerns Rattus norvegicus. In words: Compound was evaluated for the hypolipidemic activity at 20 mg/kg per day orally for 14 days on lipid content in rat small intestine. The conditions noted are these: route oral. The series is classed as functional. The method, boiled down:
(§4)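 Male Sprague–Dawley rats were dosed orally for 14 days. Liver, small intestine and a 24-h fecal collection were lipid-extracted. Extracts were assayed for cholesterol (modified Liebermann–Burchard), triglyceride (enzymatic kit), neutral lipids, phospholipids and protein. Values are % of 1% CMC vehicle control, mean ± SD, N = 6.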

Series [11] is filed under the species Mus musculus. In words: In Vitro evaluation for the CF1 liver enzyme activity on Hepatic lipoprotein lipase at concentration 50 uM. The series is classed as functional. In outline:
as §1

The target of series [12] is T1, 3-hydroxy-3-methylglutaryl-coenzyme A reductase (Mus musculus) (UniProt Q01237).
T1 sequence (whole entry): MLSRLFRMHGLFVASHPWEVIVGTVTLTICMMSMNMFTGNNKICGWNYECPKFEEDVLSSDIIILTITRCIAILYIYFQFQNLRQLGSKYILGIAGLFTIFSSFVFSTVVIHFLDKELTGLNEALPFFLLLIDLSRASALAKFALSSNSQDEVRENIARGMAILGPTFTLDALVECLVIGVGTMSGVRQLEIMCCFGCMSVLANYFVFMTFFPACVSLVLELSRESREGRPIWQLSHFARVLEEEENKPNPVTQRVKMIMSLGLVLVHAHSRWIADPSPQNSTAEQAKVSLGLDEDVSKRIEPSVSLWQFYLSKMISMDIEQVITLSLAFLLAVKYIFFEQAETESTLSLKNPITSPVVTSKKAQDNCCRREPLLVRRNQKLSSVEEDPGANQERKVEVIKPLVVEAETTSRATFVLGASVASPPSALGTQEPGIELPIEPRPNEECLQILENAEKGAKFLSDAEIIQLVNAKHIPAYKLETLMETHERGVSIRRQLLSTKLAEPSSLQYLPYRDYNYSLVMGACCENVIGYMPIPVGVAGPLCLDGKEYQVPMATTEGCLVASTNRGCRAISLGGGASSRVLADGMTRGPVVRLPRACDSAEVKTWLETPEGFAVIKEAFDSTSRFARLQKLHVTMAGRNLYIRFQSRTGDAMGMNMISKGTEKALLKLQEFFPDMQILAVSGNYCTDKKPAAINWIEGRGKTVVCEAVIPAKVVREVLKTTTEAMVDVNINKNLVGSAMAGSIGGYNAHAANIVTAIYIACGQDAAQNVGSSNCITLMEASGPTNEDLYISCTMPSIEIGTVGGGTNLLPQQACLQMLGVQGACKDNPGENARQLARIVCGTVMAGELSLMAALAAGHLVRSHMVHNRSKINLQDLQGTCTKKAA
Briefly: In Vivo effect for the hypolipidemic activity on HMG-CoA reductase in CF1 mice after 16 days of oral administration at a dose of 10 mg/kg. More on the design: dose 10 mg/kg. The series is classed as organism-based. In outline:
as §3

The target in series [13] is Cholesterol 7-alpha-hydroxylase (Cytochrome P450 7A1) (Mus musculus, UniProt Q64505). Briefly: In vitro percent Cholesterol 7-alpha-hydroxylase activity in mouse CF1 liver microsomes at 50 uM. More on the design: species or system Microsome. The conditions noted are these: read-out: Control. The method, boiled down: as §1
Sequence of Cholesterol 7-alpha-hydroxylase (Cytochrome P450 7A1) (Q64505 whole entry): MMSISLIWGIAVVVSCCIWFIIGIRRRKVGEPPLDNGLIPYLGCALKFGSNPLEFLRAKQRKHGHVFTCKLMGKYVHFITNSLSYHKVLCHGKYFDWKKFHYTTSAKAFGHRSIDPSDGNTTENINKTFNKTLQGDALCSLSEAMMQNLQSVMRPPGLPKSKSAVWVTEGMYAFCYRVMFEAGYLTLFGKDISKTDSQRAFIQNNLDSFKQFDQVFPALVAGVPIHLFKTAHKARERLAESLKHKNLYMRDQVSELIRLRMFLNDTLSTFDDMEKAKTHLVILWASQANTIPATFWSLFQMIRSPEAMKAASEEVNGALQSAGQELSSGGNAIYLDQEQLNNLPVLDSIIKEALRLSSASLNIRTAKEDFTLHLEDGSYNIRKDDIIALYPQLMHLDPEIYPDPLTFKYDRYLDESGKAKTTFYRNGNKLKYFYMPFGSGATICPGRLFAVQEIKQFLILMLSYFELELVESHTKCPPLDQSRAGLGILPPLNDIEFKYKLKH
(Microsomes from liver hold many membrane-bound enzymes, among them those of drug oxidation.)

For series [14], the system named is Mus musculus. Briefly: In Vivo effect for the hypolipidemic activity on Hepatic lipoprotein lipase in CF1 mice after 16 days administered orally at a dose of 60 mg/kg. In kind it is functional. The conditions noted are these: route oral. The method, boiled down: as §3
Series [15] has as its target T1, 3-hydroxy-3-methylglutaryl-coenzyme A reductase (Mus musculus). In words: In Vivo effect for the hypolipidemic activity on HMG-CoA reductase in CF1 mice after 16 days of oral administration at a dose of 20 mg/kg. In kind it is organism-based. Set-up: dose 20 mg/kg. The method, boiled down: as §3
Series [16] concerns Mus musculus. Briefly: In Vivo effect for the hypolipidemic activity on Acetyl-CoA carboxylase in CF1 mice after 16 days administered orally at a dose of 40 mg/kg. In kind it is functional. The conditions noted are these: route oral. In outline: as §3
In series [17] the test system is Mus musculus. Briefly: Compound was evaluated for the hypolipidemic activity in CF1 male mice at a dose of 60 mg/kg orally for Serum cholesterol at 16th day. The series is classed as functional. The conditions noted are these: route oral. The method, boiled down: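 CF1 male mice received the agent orally in 1% CMC at 10–60 mg/kg per day. Tail-vein blood was taken on days 9 and 16. Serum cholesterol was measured by modified Liebermann–Burchard on duplicate 25-µL samples, and serum triglyceride on day 16 in duplicate 50-µL samples. Values are % of vehicle control, mean ± SD, N = 6; Student's t test.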

Series [18] has as its system Mus musculus. Briefly: In Vivo effect for the hypolipidemic activity on phosphatidate phosphohydrolase in CF1 mice after 16 days administered orally at a dose of 40 mg/kg. In kind it is organism-based. Set-up: dose 40 mg/kg. In outline: as §3
The species named for series [19] is Mus musculus. In words: In Vitro evaluation for the CF1 liver enzyme activity on Mitochondrial citrate exchange at concentration 200 uM. The series is classed as functional. In outline: as §1
In series [20] the test system is Rattus norvegicus. In words: Compound was evaluated for the hypolipidemic activity at 20 mg/kg per day orally for 14 days on cholesterol content in rat liver. In kind it is functional. As to conditions: route oral. The method, boiled down:
as §4

The subject of series [21] is Rattus norvegicus. Briefly: Compound was evaluated for the hypolipidemic activity at 20 mg/kg per day orally for 14 days on cholesterol content in rat small intestine. In kind it is functional. The conditions noted are these: route oral. The method, boiled down: as §4
Series [22] concerns Rattus norvegicus. In words: Compound was evaluated for the hypolipidemic activity at 20 mg/kg per day orally for 14 days on cholesterol content in rat LDL. The series is classed as functional. The conditions noted are these: route oral. In outline:
as §2

Sequence of Acetyl-coenzyme A synthetase, cytoplasmic (Mus musculus) (Q9QXG4 whole entry): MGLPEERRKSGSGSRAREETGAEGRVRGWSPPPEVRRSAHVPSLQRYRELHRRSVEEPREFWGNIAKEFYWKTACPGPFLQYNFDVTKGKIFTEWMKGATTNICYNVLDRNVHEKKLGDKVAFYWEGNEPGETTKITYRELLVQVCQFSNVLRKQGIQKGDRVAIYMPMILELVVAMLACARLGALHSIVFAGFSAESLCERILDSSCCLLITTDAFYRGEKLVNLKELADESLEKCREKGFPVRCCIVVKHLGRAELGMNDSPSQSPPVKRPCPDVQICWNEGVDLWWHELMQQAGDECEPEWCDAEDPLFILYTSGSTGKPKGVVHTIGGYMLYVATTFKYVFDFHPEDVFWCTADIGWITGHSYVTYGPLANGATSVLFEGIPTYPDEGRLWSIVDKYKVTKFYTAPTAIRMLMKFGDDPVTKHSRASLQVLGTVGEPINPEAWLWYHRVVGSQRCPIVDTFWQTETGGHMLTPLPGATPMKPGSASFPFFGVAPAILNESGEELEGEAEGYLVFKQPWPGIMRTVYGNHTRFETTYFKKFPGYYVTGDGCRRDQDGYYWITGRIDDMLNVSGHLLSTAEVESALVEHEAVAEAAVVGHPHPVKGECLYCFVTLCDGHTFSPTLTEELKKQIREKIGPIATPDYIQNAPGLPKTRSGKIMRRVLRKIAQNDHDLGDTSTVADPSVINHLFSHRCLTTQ

For the molecule `COc1ccc(C2C(=O)c3ccccc3C2=O)cc1` [ANISINDIONE], the Control in the series filed under Mus musculus [1] is 29%; in the series on Rattus norvegicus [2], 128%; in the series listed under Mus musculus [3], 36%; in the series on Mus musculus [4] it was 89%; in the series filed under Mus musculus [5], 36%; in the series with Rattus norvegicus [6], 96%. The Control with Mus musculus [7] was found to be 35%; in series [8], 72%; with Rattus norvegicus [9], 72%; in the series on Rattus norvegicus [10], 100%; in the series listed under Mus musculus [11], 86%; in series [12], 116%. Moreover, the Control in the series on Mus musculus [14] was 89%; in series [15] it was 114%; in the series with Mus musculus [16], 98%; in the series with Mus musculus [17] it was 62%; in the series with Mus musculus [18], 57%; in the series filed under Mus musculus [19], 36%. Further, the Control with Rattus norvegicus [20] was 69% and 84%; with Rattus norvegicus [21], 87%; in the series with Rattus norvegicus [22] it was 18%. The activity at 50 µM in series [13] is 106%.
